Assay results reported in ChEMBL document CHEMBL3351600, “Sulfur, selenium and tellurium pseudopeptides: synthesis and biological evaluation” (Bioorg Med Chem, 2014).

What was measured:
[1] = Growth inhibition of human PC3 cells after 48 hrs; format: functional; details: PC-3, 48 h
Outline: (§1)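 NCI-60 human tumour cell line panel screen run at the US National Cancer Institute under its standard cytotoxicity protocol. It covers leukaemia, NSCLC, colon, CNS, melanoma, ovarian, renal, prostate and breast lines. An initial single-dose test was followed by five-dose testing with 48 h compound exposure.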

MCF7 [2] = experiment: Growth inhibition of human MCF7 cells after 48 hrs; format: functional; details: MCF7, 48 h; outline: as §1
[3] = Growth inhibition of human Hs 578T cells after 48 hrs; format: functional; outline: as §1
[4] = Growth inhibition of human BT549 cells after 48 hrs; format: functional; details: BT-549, 48 h; outline: as §1
[5] = Growth inhibition of human LOXIMVI cells after 48 hrs; format: functional; details: LOX IMVI; outline: as §1
MCF7 [6] = experiment: Cytotoxicity against human MCF7 cells assessed as cell viability after 24 hrs incubation by MTT assay; format: functional, cell-based; details: MCF7, 24 h
Outline: (§2)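 Cell lines came from DSMZ; primary human fibroblasts served as non-cancer controls. Cells were grown in medium with 10% FCS, seeded at 50,000 cells/ml, and grown 2 days at 37 °C, 10% CO2. Serial dilutions were then added for 24 h. MTT (final 0.5 mg/ml) was added for 2 h. Formazan was pelleted, PBS-washed, dissolved in isopropanol/0.4% HCl and read at 590 nm. Two parallel experiments were run. IC50 was taken as the concentration giving 50% of untreated-control absorbance.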

[7] = Cytotoxicity against human fibroblasts assessed as cell viability after 24 hrs incubation by MTT assay; format: cell-based; details: Fibroblast; outline: as §2
Saccharomyces cerevisiae = experiment: Antimicrobial activity against Saccharomyces cerevisiae assessed as inhibition at 20 ug/6 mm disk after 1 to 2 days by agar diffusion assay; format: functional
Outline: (§3)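 Standard agar diffusion: 6-mm paper disks loaded with 20 µg of compound were placed on inoculated plates. Inhibition-zone diameter (mm) was read after 1 and 2 days of growth.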

Mycolicibacterium phlei = experiment: Antimicrobial activity against Mycobacterium phlei assessed as inhibition at 20 ug/6 mm disk after 1 to 2 days by agar diffusion assay; format: functional; outline: as §3
Staphylococcus aureus = experiment: Antimicrobial activity against Staphylococcus aureus assessed as inhibition at 20 ug/6 mm disk after 1 to 2 days by agar diffusion assay; format: functional; outline: as §3
Klebsiella pneumoniae = experiment: Antimicrobial activity against Klebsiella pneumoniae assessed as inhibition at 20 ug/6 mm disk after 1 to 2 days by agar diffusion assay; format: functional; outline: as §3
Escherichia coli = experiment: Antimicrobial activity against Escherichia coli tolC assessed as inhibition at 20 ug/6 mm disk after 1 to 2 days by agar diffusion assay; format: functional; outline: as §3
[8] = Lipophilicity, log K of the compound by HPLC analysis
HL-60(TB) = experiment: Growth inhibition of human HL-60(TB) cells after 48 hrs; format: functional; details: HL-60, 48 h; outline: as §1
[9] = Growth inhibition of human MOLT4 cells after 48 hrs; format: functional; details: MOLT-4, 48 h; outline: as §1
A549 = experiment: Growth inhibition of human A549/ATCC cells after 48 hrs; format: functional; details: A549, 48 h; outline: as §1
[10] = Growth inhibition of human HOP92 cells after 48 hrs; format: functional; details: HOP-92, 48 h; outline: as §1
NCI-H23 = experiment: Growth inhibition of human NCI-H23 cells after 48 hrs; format: functional; details: NCI-H23, 48 h; outline: as §1
NCI-H522 = experiment: Growth inhibition of human NCI-H522 cells after 48 hrs; format: functional; details: NCI-H522, 48 h; outline: as §1
[11] = Growth inhibition of human HCT116 cells after 48 hrs; format: functional; details: HCT-116, 48 h; outline: as §1
[12] = Growth inhibition of human SF539 cells after 48 hrs; format: functional; details: SF-539, 48 h; outline: as §1
SNB-19 = experiment: Growth inhibition of human SNB19 cells after 48 hrs; format: functional; details: SNB-19, 48 h
Outline: (§4)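 Run by the NCI 58-cell-line screen under its standard cytotoxicity protocol. Compounds were first tested at a single dose, then at five doses. Cells were exposed to compound for 48 h.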

SNB-75 = experiment: Growth inhibition of human SNB75 cells after 48 hrs; format: functional; details: SNB-75, 48 h; outline: as §4
U-251 = experiment: Growth inhibition of human U251 cells after 48 hrs; format: functional; details: U-251, 48 h; outline: as §4
SK-MEL-28 = experiment: Growth inhibition of human SK-MEL-28 cells after 48 hrs; format: functional; details: SK-MEL-28, 48 h; outline: as §1
SK-MEL-5 = experiment: Growth inhibition of human SK-MEL-5 cells after 48 hrs; format: functional; details: SK-MEL-5, 48 h; outline: as §4
[13] = Growth inhibition of human UACC257 cells after 48 hrs; format: functional; details: UACC-257, 48 h; outline: as §4
[14] = Growth inhibition of human UACC62 cells after 48 hrs; format: functional; details: UACC-62, 48 h; outline: as §4
IGROV-1 = experiment: Growth inhibition of human IGROV1 cells after 48 hrs; format: functional; details: IGROV-1, 48 h; outline: as §1
[15] = Growth inhibition of human OVCAR4 cells after 48 hrs; format: functional; details: OVCAR-4, 48 h; outline: as §1
[16] = Growth inhibition of human OVCAR8 cells after 48 hrs; format: functional; details: OVCAR-8, 48 h; outline: as §1
786-0 = experiment: Growth inhibition of human 786-0 cells after 48 hrs; format: functional; details: 786-0, 48 h; outline: as §1
A498 = experiment: Growth inhibition of human A498 cells after 48 hrs; format: functional; details: A498, 48 h; outline: as §1
[17] = read-out: pLC50 (the source's name) (converted)

Which GI50 [1] does the source give for `COc1ccc(N(CC(=O)NCCC[Te]c2ccccc2)C(=O)CNC(=O)OC(C)(C)C)cc1` here?
The GI50 was 1.7 µM.

What about the LC50 [1] of the same compound?
The LC50 was > 100 µM.

And the TGI ([1]; read-out: pTGI (converted))?
The TGI was 10 µM.

And the GI50 (MCF7 [2])?
The GI50 was 2.57 µM.

And the LC50 (concentration killing 50% of cells) (MCF7 [2])?
The LC50 (concentration killing 50% of cells) was 37.2 µM.

What about the TGI (MCF7 [2]; read-out: pTGI (converted)) of the same compound?
Its TGI is 7.59 µM.

And the GI50 [3]?
Its GI50 is 2.75 µM.

What about the LC50 [3] of the same compound?
Its LC50 is > 100 µM.

And the TGI ([3]; read-out: pTGI (converted))?
Its TGI is 7.24 µM.

And the GI50 [4]?
Its GI50 is 1.7 µM.

And the LC50 (concentration killing 50% of cells) [4]?
The LC50 (concentration killing 50% of cells) was > 100 µM.

And the TGI ([4]; read-out: pTGI (converted))?
The TGI was 4.9 µM.

And the GI50 [5]?
Its GI50 is 2.34 µM.

What about the LC50 [5] of the same compound?
Its LC50 is 34.7 µM.

And the TGI ([5]; read-out: pTGI (converted))?
Its TGI is 5.75 µM.

And the IC50 (MCF7 [6])?
The IC50 was 5 µM.

What about the IC50 [7] of the same compound?
The IC50 was 25 µM.

And the “diameter of the inhibition zone (DIZ)” value (Saccharomyces cerevisiae)?
Its value is 0 mm.

And the “diameter of the inhibition zone (DIZ)” value (Mycolicibacterium phlei)?
Its value is 12 mm.

And the “diameter of the inhibition zone (DIZ)” value (Staphylococcus aureus)?
The value was 10 mm.

What about the “diameter of the inhibition zone (DIZ)” value (Klebsiella pneumoniae) of the same compound?
The value was 12 mm.

What about the “diameter of the inhibition zone (DIZ)” value (Escherichia coli) of the same compound?
The value was 12 mm.

What about the “log K” value [8] of the same compound?
Its value is 0.05.

And the GI50 (HL-60(TB))?
Its GI50 is 2.09 µM.

What about the CC50 (HL-60(TB); [17]) of the same compound?
The CC50 was > 100 µM.

And the TGI (HL-60(TB); read-out: pTGI (converted))?
The TGI was 5.62 µM.

What about the GI50 [9] of the same compound?
Its GI50 is 3.09 µM.

And the CC50 [9, 17]?
The CC50 was > 100 µM.

And the TGI ([9]; read-out: pTGI (converted))?
Its TGI is 10 µM.

What about the GI50 (A549) of the same compound?
Its GI50 is 0.525 µM.

What about the CC50 (A549; [17]) of the same compound?
The CC50 was 6.76 µM.

And the TGI (A549; read-out: pTGI (converted))?
The TGI was 2.19 µM.

What about the GI50 [10] of the same compound?
The GI50 was 2.95 µM.

What about the CC50 [10, 17] of the same compound?
The CC50 was 66.1 µM.

What about the TGI ([10]; read-out: pTGI (converted)) of the same compound?
Its TGI is 4.9 µM.

What about the GI50 (NCI-H23) of the same compound?
The GI50 was 2.51 µM.

What about the CC50 (NCI-H23; [17]) of the same compound?
Its CC50 is > 100 µM.

And the TGI (NCI-H23; read-out: pTGI (converted))?
Its TGI is 6.61 µM.

What about the GI50 (NCI-H522) of the same compound?
The GI50 was 2.57 µM.

What about the CC50 (NCI-H522; [17]) of the same compound?
Its CC50 is 56.2 µM.

And the TGI (NCI-H522; read-out: pTGI (converted))?
The TGI was 10.5 µM.

What about the GI50 [11] of the same compound?
Its GI50 is 2.09 µM.

What about the CC50 [11, 17] of the same compound?
The CC50 was 49 µM.

And the TGI ([11]; read-out: pTGI (converted))?
Its TGI is 6.46 µM.

What about the GI50 [12] of the same compound?
The GI50 was 2.14 µM.

And the CC50 [12, 17]?
The CC50 was 15.8 µM.

What about the TGI ([12]; read-out: pTGI (converted)) of the same compound?
Its TGI is 4.79 µM.

What about the GI50 (SNB-19) of the same compound?
The GI50 was 8.71 µM.

What about the CC50 (SNB-19; [17]) of the same compound?
Its CC50 is > 100 µM.

And the TGI (SNB-19; read-out: pTGI (converted))?
Its TGI is 9.55 µM.

What about the GI50 (SNB-75) of the same compound?
The GI50 was 6.61 µM.

And the CC50 (SNB-75; [17])?
The CC50 was 36.3 µM.

What about the TGI (SNB-75; read-out: pTGI (converted)) of the same compound?
The TGI was 7.41 µM.

And the GI50 (U-251)?
The GI50 was 2.4 µM.

And the CC50 (U-251; [17])?
Its CC50 is 49 µM.

And the TGI (U-251; read-out: pTGI (converted))?
Its TGI is 6.46 µM.

And the GI50 (SK-MEL-28)?
Its GI50 is 3.09 µM.

What about the CC50 (SK-MEL-28; [17]) of the same compound?
Its CC50 is 36.3 µM.

What about the TGI (SK-MEL-28; read-out: pTGI (converted)) of the same compound?
Its TGI is 10 µM.

What about the GI50 (SK-MEL-5) of the same compound?
The GI50 was 3.16 µM.

What about the CC50 (SK-MEL-5; [17]) of the same compound?
The CC50 was 34.7 µM.

And the TGI (SK-MEL-5; read-out: pTGI (converted))?
The TGI was 9.12 µM.

What about the GI50 [13] of the same compound?
The GI50 was 8.51 µM.

What about the CC50 [13, 17] of the same compound?
Its CC50 is 61.7 µM.

And the TGI ([13]; read-out: pTGI (converted))?
Its TGI is 24 µM.

And the GI50 [14]?
Its GI50 is 1.66 µM.

What about the CC50 [14, 17] of the same compound?
Its CC50 is 8.71 µM.

What about the TGI ([14]; read-out: pTGI (converted)) of the same compound?
The TGI was 3.8 µM.

And the GI50 (IGROV-1)?
The GI50 was 2.24 µM.

What about the CC50 (IGROV-1; [17]) of the same compound?
Its CC50 is 25.7 µM.

What about the TGI (IGROV-1; read-out: pTGI (converted)) of the same compound?
Its TGI is 5.37 µM.

And the GI50 [15]?
The GI50 was 22.4 µM.

What about the LC50 [15] of the same compound?
The LC50 was > 100 µM.

And the TGI ([15]; read-out: pTGI (converted))?
Its TGI is > 100 µM.

What about the GI50 [16] of the same compound?
Its GI50 is 2.4 µM.

And the LC50 [16]?
Its LC50 is > 100 µM.

And the TGI ([16]; read-out: pTGI (converted))?
Its TGI is 6.92 µM.

And the GI50 (786-0)?
Its GI50 is 3.72 µM.

What about the LC50 (786-0) of the same compound?
Its LC50 is 56.2 µM.

And the TGI (786-0; read-out: pTGI (converted))?
Its TGI is 12.9 µM.

What about the GI50 (A498) of the same compound?
The GI50 was 2.29 µM.

And the LC50 (A498)?
The LC50 was 33.9 µM.

And the TGI (A498; read-out: pTGI (converted))?
Its TGI is 5.37 µM.
